From article PMC3983339 (Journal of Medicinal Chemistry, 2014)

Tests used:
PRMT1 [1] = target: T1, PRMT1 (Rattus norvegicus, UniProt Q63009); assay: radiometric P81 filter binding assay, PRMT1; assay type: biochemical; settings: for inhibition at 20 µM: read-out: inhibition of PRMT1
PRMT5 = PRMT5 (Homo sapiens, UniProt O14744); assay: radiometric P81 filter binding assay, PRMT5; assay type: biochemical; settings: initial screening at 20 μM compound
In short: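 HA-PRMT5 was co-expressed with WDR77 in HEK293T cells and purified on HA-peptide agarose by peptide elution. Reactions at 30 °C used 50 mM HEPES pH 8.0, 50 mM NaCl, 1 mM EDTA, 0.5 mM DTT, with 0.5 μM [3H]SAM and 1 μM H4(1–20) peptide. Test compound at 20 μM was preincubated with enzyme and [3H]SAM for 5 min at room temperature, then peptide was added to start the reaction. Mixtures were spotted on P81 paper, washed with 50 mM NaHCO3 pH 9.0, and counted by scintillation. Controls lacked inhibitor, or both peptide and inhibitor.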

PRMT1 [2] = target: T1, PRMT1; assay: steady-state kinetic analysis of PRMT1 inhibition; assay type: biochemical; settings: for Ki: Kis
PRMT1 [3] = target: T1, PRMT1; assay: competitive fluorescence anisotropy binding assay; settings: 524 nm, 0.2 μM H4-FL, 2.0 μM PRMT1, increasing compound concentration
In short: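 Recombinant His6-PRMT1 was expressed in E. coli BL21(DE3) and Ni-NTA purified. 0.2 μM fluorescein-H4(1–20) and 2 μM PRMT1 were mixed, then test compound was titrated in until anisotropy levelled off. Excitation was 498 nm and emission 524 nm. Anisotropy from several scans was plotted against inhibitor concentration.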

[4] = test system: intracellular PRMT1 activity (GFP-ALY methylation) in 293T cells; assay: GFP-ALY methylation in 293T cells; assay type: cell-based, human
In short: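 A stable 293T line expressing GFP-ALY, kept in DMEM plus 10% FBS, was exposed to 20 μM test compound for 15 h. Cells were lysed on ice for 30 min in H buffer (150 mM NaCl, 20 mM Tris pH 7.8, 1% NP-40, phosphatase/protease inhibitors, 1 mM DTT) and cleared at 12000g for 20 min. GFP-ALY was pulled down on GFP antibody beads and analysed by SDS–PAGE and ASYM24 Western blot with chemiluminescence detection.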

leukemia cell lines = assay: CellTiter-Glo cell viability, panel of leukemia cell lines; assay type: cell-based; settings: 10 different leukemia cell lines, 20 μM, 3 consecutive days
HEL cells = assay: CellTiter-Glo cell viability, HEL cells; assay type: cell-based; settings: HEL cells (JAK2V617F), 20 μM, 3 days
In short: (§1)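 Leukemia cell lines were grown in RPMI plus 10% FBS and seeded at 1000–1500 cells per well. Cultures received 20 μM test compound or an equal amount of DMSO. CellTiter-Glo reagent was added at 0, 24, 48 and 72 h after treatment, and luminescence was read. Viability is expressed as viable cells in the treated group as a percentage of the DMSO control.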

CMY cells = assay: CellTiter-Glo cell viability, CMY cells; assay type: cell-based; settings: 20 μM, compared with HEL, Jurkat, HL-60
In short: as §1

CHRF-288-11 cells = assay: CellTiter-Glo cell viability, CHRF-288-11 cells; assay type: cell-based; settings: 20 μM, compared with HEL, Jurkat, HL-60
In short: as §1

MOLM-13 cells = assay: CellTiter-Glo cell viability, MOLM-13 cells; assay type: cell-based; settings: 20 μM, compared with HEL, Jurkat, HL-60
In short: as §1

[5] = varied H4-20, [3H]AdoMet fixed at 3 μM

T1 sequence (Q63009 whole entry): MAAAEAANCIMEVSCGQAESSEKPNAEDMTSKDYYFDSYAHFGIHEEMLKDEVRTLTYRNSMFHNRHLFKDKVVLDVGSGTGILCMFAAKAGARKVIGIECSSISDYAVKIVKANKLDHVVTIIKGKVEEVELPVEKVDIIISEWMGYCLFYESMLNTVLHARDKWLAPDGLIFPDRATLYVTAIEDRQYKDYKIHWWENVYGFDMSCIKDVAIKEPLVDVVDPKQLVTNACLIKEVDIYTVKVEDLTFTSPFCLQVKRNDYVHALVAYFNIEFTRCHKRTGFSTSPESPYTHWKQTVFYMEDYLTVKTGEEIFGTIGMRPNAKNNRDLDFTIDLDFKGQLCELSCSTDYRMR
PRMT5, sequence (O14744 whole entry, species assumed): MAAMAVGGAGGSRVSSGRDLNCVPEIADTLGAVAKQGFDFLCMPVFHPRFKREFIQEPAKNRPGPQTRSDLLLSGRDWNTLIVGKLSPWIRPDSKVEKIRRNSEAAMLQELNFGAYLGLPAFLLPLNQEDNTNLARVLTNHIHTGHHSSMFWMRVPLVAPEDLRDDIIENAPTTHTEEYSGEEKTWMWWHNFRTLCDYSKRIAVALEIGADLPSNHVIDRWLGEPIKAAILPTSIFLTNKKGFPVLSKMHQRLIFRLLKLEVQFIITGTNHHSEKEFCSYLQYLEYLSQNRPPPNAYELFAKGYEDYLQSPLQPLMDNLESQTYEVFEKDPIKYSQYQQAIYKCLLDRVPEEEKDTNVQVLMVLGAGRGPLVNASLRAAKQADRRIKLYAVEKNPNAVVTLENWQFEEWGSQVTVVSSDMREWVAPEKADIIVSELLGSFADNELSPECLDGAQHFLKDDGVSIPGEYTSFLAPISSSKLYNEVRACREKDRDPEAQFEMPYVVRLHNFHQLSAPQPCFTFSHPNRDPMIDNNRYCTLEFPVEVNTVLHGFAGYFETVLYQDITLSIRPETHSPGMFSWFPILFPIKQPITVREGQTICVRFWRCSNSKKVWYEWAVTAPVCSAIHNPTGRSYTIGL
PRMT5, sequence (Q9BQA1 whole entry partner, species assumed): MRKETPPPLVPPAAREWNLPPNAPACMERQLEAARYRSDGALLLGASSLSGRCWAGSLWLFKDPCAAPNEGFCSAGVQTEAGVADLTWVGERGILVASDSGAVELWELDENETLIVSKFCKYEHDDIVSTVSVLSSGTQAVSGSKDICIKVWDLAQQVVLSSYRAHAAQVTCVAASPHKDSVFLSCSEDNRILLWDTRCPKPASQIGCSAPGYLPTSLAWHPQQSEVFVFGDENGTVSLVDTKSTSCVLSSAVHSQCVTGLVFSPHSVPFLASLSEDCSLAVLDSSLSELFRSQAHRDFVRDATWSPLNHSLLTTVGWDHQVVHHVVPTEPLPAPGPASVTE

Compound	inhibition at 20 µM (PRMT1 [1])	inhibition of PRMT1 (PRMT1 [1]; initial screening at 20 μM compound)	inhibition of PRMT5 (PRMT5)	Ki (PRMT1 [2]; [5])	Ki (PRMT1 [2]; varied [3H]SAM, H4-20 fixed at 15 μM)	Kis smaller than Kii (PRMT1 [2]; varied H4-20)	Kii (PRMT1 [2]; [5])	fluorescence anisotropy plateau of H4-FL and PRMT1 mixture (PRMT1 [3])	level of methylated GFP-ALY protein ([4]; 293T cells, 20 μM, 15 h, ASYM24 antibody)	cell membrane permeability ([4]; inferred from inhibition of cellular PRMT1 activity in 293T cells)	cell growth (leukemia cell lines)	cell growth (HEL cells)	sensitivity of cell growth versus other cell lines (CMY cells)	sensitivity of cell growth versus other cell lines (CHRF-288-11 cells)	sensitivity of cell growth versus other cell lines (MOLM-13 cells)
N=C(N)c1ccc(-c2ccc(-c3ccc(OCCCCCCCCOc4ccc(-c5ccc(-c6ccc(C(=N)N)cc6)o5)cc4)cc3)o2)cc1 [Compound 2]	> 85%														
N=C(N)c1ccc(-c2ccc(-c3ccc(C(=N)N)c(F)c3)o2)cc1F [Compound 21]		very weak activity	very weak activity												
N=C(N)c1ccc(-c2ccc(-c3ccc(C(=N)N)cc3)o2)cc1 [Compound 1, 2,5-bis(4-amidinophenyl)furan]	> 75%			2.6 µM	16 µM	about 14 fold	38 µM	about 0.055	significantly reduced	permeable to cell membrane	inhibited cell growth for most of the leukemia cell lines	except HEL cells	more sensitive	more sensitive	more sensitive
